Reference: ChEMBL document CHEMBL3813601, “Structure-Based Inhibitor Design for Evaluation of a CYP3A4 Pharmacophore Model” (J Med Chem, 2016)
pIC50, pKd: −log10 of the molar value.

Assays:
Assay type in all cases: ADME
Cytochrome P450 3A4 [1] = target: T1, Cytochrome P450 3A4 (Homo sapiens, UniProt P08684); experiment: Binding affinity to C-terminal four-histidine tagged human CYP3A4delta3 to 24 residues expressed in Escherichia coli assessed as spectral dissociation constant by spectrophotometric method
Summary of the method: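 Equilibrium titration of CYP3A4 in 50 mM phosphate pH 7.4 with 20% glycerol and 1 mM DTT. Ligand added in small aliquots from DMSO stock, final DMSO <2%. Absorbance spectra recorded. Ks obtained from one- or two-site saturation fit of absorbance change versus ligand concentration.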

Cytochrome P450 3A4 [2] = target: T1, Cytochrome P450 3A4; experiment: Binding affinity to C-terminal four-histidine tagged human CYP3A4delta3 to 24 residues expressed in Escherichia coli assessed as rate constant for first phase
Summary of the method: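 Stopped-flow mixing of 2 μM CYP3A4 with varied ligand concentrations, room temperature, 50 mM phosphate pH 7.4. Absorbance followed at 409–411 or 427–428 nm depending on ligand. Fast-phase rate constant taken at saturating ligand concentration.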

Cytochrome P450 3A4 [3] = target: T1, Cytochrome P450 3A4; experiment: Binding affinity to C-terminal four-histidine tagged human CYP3A4delta3 to 24 residues expressed in Escherichia coli assessed as change in melting temperature at 10 uM by spectrophotometric method
Cytochrome P450 3A4 [4] = target: T1, Cytochrome P450 3A4; experiment: Inhibition of C-terminal four-histidine tagged human CYP3A4delta3 to 24 residues expressed in Escherichia coli assessed as 7-benzyloxy-4-(trifluoromethyl)coumarin O-debenzylation pretreated 2 mins followed by NADPH addition by fluorometric method in presence of rat cytochrome P450 reductase
Summary of the method: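 Reconstituted system at room temperature in 100 mM phosphate pH 7.4 with catalase and superoxide dismutase (2 units/mL each). 1 μM CYP3A4 and 1 μM rat CPR preincubated 1 h at room temperature, then diluted 20-fold in assay buffer just before measurement. BFC (50 μM) and varying compound concentrations added 2 min before starting with 100 μM NADPH. O-debenzylation read fluorometrically; IC50 = half-maximal inactivation.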

T1 sequence (P08684 whole entry, the tested form may be a part): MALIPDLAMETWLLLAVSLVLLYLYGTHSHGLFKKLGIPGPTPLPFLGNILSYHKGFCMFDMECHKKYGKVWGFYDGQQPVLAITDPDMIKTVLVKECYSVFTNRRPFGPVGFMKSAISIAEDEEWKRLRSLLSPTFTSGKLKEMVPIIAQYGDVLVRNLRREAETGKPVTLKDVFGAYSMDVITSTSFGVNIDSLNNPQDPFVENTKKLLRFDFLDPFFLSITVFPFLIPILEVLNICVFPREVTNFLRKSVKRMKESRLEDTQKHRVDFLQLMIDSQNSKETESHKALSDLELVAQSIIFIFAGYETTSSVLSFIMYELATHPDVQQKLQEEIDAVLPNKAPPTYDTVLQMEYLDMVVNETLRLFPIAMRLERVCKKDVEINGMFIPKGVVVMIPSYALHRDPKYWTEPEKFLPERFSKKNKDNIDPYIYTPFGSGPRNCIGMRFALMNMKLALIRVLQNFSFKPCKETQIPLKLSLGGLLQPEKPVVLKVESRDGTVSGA

SMILES	pKd (Cytochrome P450 3A4 [1])	K (Cytochrome P450 3A4 [2])	deltaTm (Cytochrome P450 3A4 [3])	pIC50 (Cytochrome P450 3A4 [4])
NCCc1cccnc1	2.60	0.6 s⁻¹	-0.1 °C	2.30
CC(C)(C)OC(=O)NCCCCCC(=O)NCc1cccnc1		20 s⁻¹	-0.2 °C	4.12
CC(C)(C)OC(=O)N[C@H](CSCCC(=O)NCc1cccnc1)CC1CCCCC1	5.00	4 s⁻¹	-2 °C	4.52
CC(C)(C)OC(=O)N[C@H](CSCCC(=O)NCc1cccnc1)Cc1ccccc1	6.05	1.7 s⁻¹	-1 °C	6.28
NCCCCCC(=O)NCc1cccnc1	5.00	0.8 s⁻¹	-0.2 °C	3.00
CC(C)(C)OC(=O)N[C@H](CSCCC(=O)NCc1cccnc1)Cc1c[nH]c2ccccc12	6.30	8 s⁻¹	0.2 °C	6.68
c1ccncc1 [PYRIDINE]		0.5 s⁻¹	0 °C	
